In ChEMBL document CHEMBL3612041, “Combating highly resistant emerging pathogen Mycobacterium abscessus and Mycobacterium tuberculosis with novel salicylanilide esters and carbamates” (Eur J Med Chem, 2015):
In brackets after ≈: the same amount, converted by molar mass.

Columns and labels:
[1] = system: Mycobacterium tuberculosis; assay: Antimycobacterial activity against multidrug-resistance Mycobacterium tuberculosis A8 after 28 days by serial dilution method; assay type: functional; settings: for MIC: Mycobacterium tuberculosis, A8, 672 h
Method in brief: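 Serial dilution in in-house Sula semisynthetic medium, pH 6.5. Compounds added as DMSO solutions at 10 doses, final 0.05–100 µg/mL. Incubation at 37 °C, 7 days for M. abscessus and 28 days for M. tuberculosis strains. MIC taken as the lowest concentration giving visible growth inhibition, confirmed by CFU on drug-free Löwenstein-Jensen medium after further equal incubation. Repeated at least twice.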

[2] = Selectivity index, ratio of IC50 for human MONO-MAC-6 cells to MIC for multidrug-resistance Mycobacterium tuberculosis A8; assay type: toxicity; settings: read-out: Selectivity Index
[3] = Selectivity index, ratio of IC50 for human MONO-MAC-6 cells to MIC for INH/RIF/rifabutine/streptomycin-resistance Mycobacterium tuberculosis 9449/2006 after 21 days; assay type: toxicity; settings: read-out: Selectivity Index
[4] = Selectivity index, ratio of IC50 for human MONO-MAC-6 cells to MIC for INH/RIF/rifabutine/streptomycin/ethambutol/ofloxacin/gentamicin/amikacin-resistance Mycobacterium tuberculosis Praha 131 after 21 days; assay type: toxicity; settings: read-out: Selectivity Index
[5] = system: Mycobacterium tuberculosis; assay: Antimycobacterial activity against INH/RIF/rifabutine/streptomycin-resistance Mycobacterium tuberculosis 9449/2006 after 14 days by microbroth dilution method; assay type: functional; settings: 9449/2006, 336 h
Method in brief: (§1)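 Micromethod MIC in Sula semisynthetic medium, pH 6.5. Incubation at 37 °C, read at 14 and 21 days. MIC taken as the lowest concentration giving complete inhibition of mycobacterial growth.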

[6] = system: Mycobacterium tuberculosis; assay: Antimycobacterial activity against INH/RIF/rifabutine/streptomycin-resistance Mycobacterium tuberculosis 9449/2006 after 21 days by microbroth dilution method; assay type: functional; settings: 9449/2006, 504 h; method in brief: as §1
[7] = system: Mycobacterium tuberculosis; assay: Antimycobacterial activity against INH/RIF/rifabutine/streptomycin/ethambutol/ofloxacin/gentamicin/amikacin-resistance Mycobacterium tuberculosis Praha 131 after 14 days by microbroth dilution method; assay type: functional; settings: Praha 131, 336 h; method in brief: as §1
[8] = system: Mycobacterium tuberculosis; assay: Antimycobacterial activity against INH/RIF/rifabutine/streptomycin/ethambutol/ofloxacin/gentamicin/amikacin-resistance Mycobacterium tuberculosis Praha 131 after 21 days by microbroth dilution method; assay type: functional; settings: Praha 131, 504 h; method in brief: as §1

Row | Compound | Activity [1] | MIC [1] | selectivity ratio [2] | selectivity ratio at 504 h [3] | selectivity ratio at 504 h [4] | MIC [5] | MIC [6] | MIC [7] | MIC [8]
1 | O=C(Nc1ccc(Cl)c(Cl)c1)c1cc(Cl)ccc1O | 8 CFU | 1.6 µM (≈ 0.507 µg/mL) | 2.3 | – | – | – | – | – | –
2 | O=C(O)c1cnc(Cl)cn1 | – | > 633 µM | – | – | – | – | – | – | –
3 | O=C(Nc1ccc(C(F)(F)F)cc1)c1cc(Cl)ccc1O | 0 CFU | 1.6 µM (≈ 0.505 µg/mL) | – | – | – | – | – | – | –
4 | CCCNC(=O)Oc1ccc(Cl)cc1C(=O)Nc1ccc(Cl)c(Cl)c1 | 2 CFU | 1.3 µM (≈ 0.522 µg/mL) | 5.4 | 7 | 7 | 1 µM (≈ 0.402 µg/mL) | 1 µM (≈ 0.402 µg/mL) | 1 µM (≈ 0.402 µg/mL) | 1 µM (≈ 0.402 µg/mL)
5 | O=C(Nc1ccc(C(F)(F)F)cc1)c1cc(Br)ccc1O | 0 CFU | 2.8 µM (≈ 1.01 µg/mL) | 2.7 | – | – | – | – | – | –
6 | O=C(c1ccccc1)c1ccc(NC(=O)c2cc(Cl)ccc2O)cc1 | 50 CFU | 14.2 µM (≈ 5 µg/mL) | 3.4 | – | – | – | – | – | –
7 | O=C(Nc1ccc(Cl)c(Cl)c1)c1cc(Br)ccc1O | 0 CFU | 2.8 µM (≈ 1.01 µg/mL) | 1.3 | – | – | – | – | – | –
8 | O=C(c1ccccc1)c1ccc(NC(=O)c2cc(Br)ccc2O)cc1 | 1 CFU | 12.7 µM (≈ 5.03 µg/mL) | 1.7 | – | – | – | – | – | –
9 | O=C(Oc1ccc(Cl)cc1C(=O)Nc1ccc(C(F)(F)F)cc1)c1cnc(Cl)cn1 | 1 CFU | 1.1 µM (≈ 0.502 µg/mL) | 1 | 0.6 | 1.1 | 1 µM (≈ 0.456 µg/mL) | 2 µM (≈ 0.912 µg/mL) | 1 µM (≈ 0.456 µg/mL) | 1 µM (≈ 0.456 µg/mL)
10 | O=C(Oc1ccc(Cl)cc1C(=O)Nc1ccc(Cl)c(Cl)c1)c1cnc(Cl)cn1 | 0 CFU | 4.4 µM (≈ 2.01 µg/mL) | 2.3 | 5.1 | 5.1 | 1 µM (≈ 0.457 µg/mL) | 2 µM (≈ 0.914 µg/mL) | 1 µM (≈ 0.457 µg/mL) | 2 µM (≈ 0.914 µg/mL)
11 | O=C(Oc1ccc(Br)cc1C(=O)Nc1ccc(C(F)(F)F)cc1)c1cnc(Cl)cn1 | 22 CFU | 2 µM (≈ 1 µg/mL) | 0.6 | 0.6 | 0.6 | 1 µM (≈ 0.501 µg/mL) | 2 µM (≈ 1 µg/mL) | 2 µM (≈ 1 µg/mL) | 2 µM (≈ 1 µg/mL)
12 | O=C(Oc1ccc(Br)cc1C(=O)Nc1ccc(Cl)c(Cl)c1)c1cnc(Cl)cn1 | 11 CFU | 2 µM (≈ 1 µg/mL) | 2.9 | – | – | – | – | – | –
13 | O=C(NCCCl)Oc1ccc(Cl)cc1C(=O)Nc1ccc(C(F)(F)F)cc1 | 0 CFU | 1.2 µM (≈ 0.505 µg/mL) | 6.3 | 7.6 | 3.8 | 0.5 µM (≈ 0.211 µg/mL) | 1 µM (≈ 0.421 µg/mL) | 1 µM (≈ 0.421 µg/mL) | 2 µM (≈ 0.842 µg/mL)
14 | O=C(NCCCCl)Oc1ccc(Cl)cc1C(=O)Nc1ccc(C(F)(F)F)cc1 | 0 CFU | 1.2 µM (≈ 0.522 µg/mL) | 7.3 | 4.4 | 4.4 | 1 µM (≈ 0.435 µg/mL) | 2 µM (≈ 0.87 µg/mL) | 1 µM (≈ 0.435 µg/mL) | 2 µM (≈ 0.87 µg/mL)
15 | O=C(NCCCl)Oc1ccc(Cl)cc1C(=O)Nc1ccc(Cl)c(Cl)c1 | 0 CFU | 2.4 µM (≈ 1.01 µg/mL) | 1.9 | – | – | – | – | – | –
16 | O=C(NCCCCl)Oc1ccc(Cl)cc1C(=O)Nc1ccc(Cl)c(Cl)c1 | 1 CFU | 1.2 µM (≈ 0.523 µg/mL) | 2.1 | – | – | – | – | – | –
17 | O=C(NCCCl)Oc1ccc(Br)cc1C(=O)Nc1ccc(C(F)(F)F)cc1 | 9 CFU | 1.1 µM (≈ 0.512 µg/mL) | 8.5 | 4.7 | 4.7 | 1 µM (≈ 0.466 µg/mL) | 2 µM (≈ 0.931 µg/mL) | 1 µM (≈ 0.466 µg/mL) | 2 µM (≈ 0.931 µg/mL)
18 | O=C(NCCCCl)Oc1ccc(Br)cc1C(=O)Nc1ccc(C(F)(F)F)cc1 | 0 CFU | 1 µM (≈ 0.48 µg/mL) | 5.7 | 2.9 | 2.9 | 1 µM (≈ 0.48 µg/mL) | 2 µM (≈ 0.959 µg/mL) | 1 µM (≈ 0.48 µg/mL) | 2 µM (≈ 0.959 µg/mL)
19 | O=C(NCCCl)Oc1ccc(Br)cc1C(=O)Nc1ccc(Cl)c(Cl)c1 | 0 CFU | 2.2 µM (≈ 1.03 µg/mL) | 3.1 | 3.5 | 3.5 | 1 µM (≈ 0.467 µg/mL) | 2 µM (≈ 0.933 µg/mL) | 1 µM (≈ 0.467 µg/mL) | 2 µM (≈ 0.933 µg/mL)
20 | O=C(NCCCCl)Oc1ccc(Br)cc1C(=O)Nc1ccc(Cl)c(Cl)c1 | 2 CFU | 1 µM (≈ 0.481 µg/mL) | 9.5 | 4.8 | 9.5 | 1 µM (≈ 0.481 µg/mL) | 2 µM (≈ 0.961 µg/mL) | 1 µM (≈ 0.481 µg/mL) | 1 µM (≈ 0.481 µg/mL)
21 | O=C(NCCCl)Oc1ccc(Cl)cc1C(=O)Nc1ccc(C(=O)c2ccccc2)cc1 | 21 CFU | 10.9 µM (≈ 4.98 µg/mL) | 3.5 | – | – | – | – | – | –
22 | O=C(NCCCCl)Oc1ccc(Cl)cc1C(=O)Nc1ccc(C(=O)c2ccccc2)cc1 | 0 CFU | 21.3 µM (≈ 10 µg/mL) | 0.8 | – | – | – | – | – | –
23 | CCCNC(=O)Oc1ccc(Cl)cc1C(=O)Nc1ccc(C(=O)c2ccccc2)cc1 | 6 CFU | 11.5 µM (≈ 5.02 µg/mL) | 1.6 | – | – | – | – | – | –
24 | O=C(NCCCl)Oc1ccc(Br)cc1C(=O)Nc1ccc(C(=O)c2ccccc2)cc1 | 0 CFU | 20 µM (≈ 10 µg/mL) | 1.2 | – | – | – | – | – | –
25 | O=C(NCCCCl)Oc1ccc(Br)cc1C(=O)Nc1ccc(C(=O)c2ccccc2)cc1 | 1 CFU | 1.9 µM (≈ 0.98 µg/mL) | 6.6 | – | – | – | – | – | –
26 | O=C(Oc1ccc(Cl)cc1C(=O)Nc1ccc(C(F)(F)F)cc1)c1cnccn1 | – | – | – | – | – | – | 0.5 µM (≈ 0.211 µg/mL) | – | 1 µM (≈ 0.422 µg/mL)
27 | O=C(Oc1ccc(Cl)cc1C(=O)Nc1ccc(Cl)c(Cl)c1)c1cnccn1 | – | – | – | – | – | – | 0.25 µM (≈ 0.106 µg/mL) | – | 0.125 µM (≈ 0.0528 µg/mL)
28 | O=C(Oc1ccc(Br)cc1C(=O)Nc1ccc(C(F)(F)F)cc1)c1cnccn1 | – | – | – | – | – | – | 0.5 µM (≈ 0.233 µg/mL) | – | 0.5 µM (≈ 0.233 µg/mL)
29 | NNC(=O)c1ccncc1 [ISONIAZID] | 12 CFU | 7.3 µM (≈ 1 µg/mL) | – | – | – | – | – | – | –
